Fam108B counter = counter-screen for RBBP9 inhibitors: inhibitors of mouse Fam108B; recombinant Fam108B, FP-Rh probe fluorescence polarization; inhibition, % at 9.51 µM; hit rate 0.33% among 300,000; AID 1947;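 active = inhibition above the screen mean inhibition plus 3 SD, computed separately per campaign, cut at about 18% in these data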;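 note: inhibitors lower polarization as less probe binds the enzyme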
LYPLA2 inh = counter-screen for PME1 inhibitors: inhibitors of human LYPLA2; recombinant LYPLA2, FP-Rh probe fluorescence polarization; hit rate 0.38% among 320,000; AID 2177; inhibition, % at 5.9 µM;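 active = inhibition above the screen-wide mean plus 3 SD, limit set per campaign, cut at about 26% in these data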;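 note: 0% = LYPLA2 with DMSO and 100% = wells lacking LYPLA2 enzyme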
RBBP9 inh = inhibitors of human serine hydrolase RBBP9; O75884; recombinant RBBP9, FP-Rh probe fluorescence polarization; inhibition, % at 7.94 µM; hit rate 0.2% among 220,000;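 active = inhibition above the campaign mean of all tested compounds plus 3 SD, cut at about 14% in these data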;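 note: plate controls were DMSO wells with RBBP9 for no effect and wells lacking RBBP9 protein for full effect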
Target sequence (O75884 whole entry, looked up): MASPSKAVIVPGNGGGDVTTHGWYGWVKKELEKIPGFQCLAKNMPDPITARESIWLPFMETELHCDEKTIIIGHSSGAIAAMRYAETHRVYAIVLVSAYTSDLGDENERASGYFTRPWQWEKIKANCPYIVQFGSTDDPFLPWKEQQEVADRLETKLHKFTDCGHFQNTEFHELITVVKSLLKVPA
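Measured by – fluorescence polarization · Test system – RBBP9 protein · Input – 2.5 µM RBBP9 dispensing solution, before mixing · Measure – percent inhibition from mP, scaled between DMSO and no-protein wells · Benchmarks – DMSO-treated enzyme wells and wells lacking RBBP9 · Times – preincubation 30 min plus labeling 45 min at 25 °C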
LYPLA1 counter = blocks human lysophospholipase 1, a PME1 counter-screen. recombinant LYPLA1, FP-Rh probe fluorescence polarization. hit rate 0.16% among 320,000. inhibition, % at 5.9 µM. AID 2174;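 active = inhibition above the mean of all tested compounds plus 3 SD, set per campaign, cut at about 14% in these data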;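 note: inhibitors block serine hydrolase probe labeling of LYPLA1 so polarization falls; 0% = enzyme with DMSO and 100% = wells lacking LYPLA1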
PME-1 inh = PME-1 (human) inhibition. inhibition, % at 5.9 µM. recombinant PME-1, FP-Rh probe fluorescence polarization. hit rate 0.53% among 320,000. Q9Y570;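 active = inhibition above the campaign mean of all compounds plus 3 SD, cut at about 26% in these data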;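 note: competitive labeling of PME-1 active site by serine hydrolase directed probe; 0% = PME-1 with DMSO and 100% = wells lacking PME-1 enzyme; inhibitors block probe labeling so polarization falls and inhibition rises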
Target sequence (Q9Y570 whole entry, looked up): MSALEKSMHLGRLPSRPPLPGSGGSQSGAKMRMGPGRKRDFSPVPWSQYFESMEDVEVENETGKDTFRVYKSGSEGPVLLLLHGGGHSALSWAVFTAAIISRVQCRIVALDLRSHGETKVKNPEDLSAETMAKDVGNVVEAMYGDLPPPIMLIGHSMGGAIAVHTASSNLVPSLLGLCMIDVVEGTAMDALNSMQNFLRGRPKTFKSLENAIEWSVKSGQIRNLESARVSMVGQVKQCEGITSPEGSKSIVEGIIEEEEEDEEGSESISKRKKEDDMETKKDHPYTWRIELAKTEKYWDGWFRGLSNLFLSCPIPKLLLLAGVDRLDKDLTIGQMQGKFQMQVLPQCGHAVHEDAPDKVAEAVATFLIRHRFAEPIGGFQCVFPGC
* marks the source's active call; other numbers are inactive results; x = no result given. Sampled rows, rich in hits. Any-hit rate of the full collection: about 0.99%.

SMILES	Fam108B counter	LYPLA2 inh	RBBP9 inh	LYPLA1 counter	PME-1 inh
COc1ccc2ccc3c(c2c1)N=CC1(O3)N(C)c2ccccc2C1(C)C (stereo not drawn)	3	8	6	0	9
Cc1ccccc1N=Nc1ccc(O)c2ncccc12	8	-1	-10	1	-2
O=C(O)C1Nc2c(Cl)cc(Cl)c(Cl)c2C2C=CCC12 (stereo not drawn)	15	10	x	-1	18
COc1ccccc1C(CNC(=O)c1cc(C)nc2ccccc12)N(C)C (stereo not drawn)	-2	0	x	5	9
CCOC(=O)N1CCC(NC(=O)c2cc(COc3ccccc3SC)on2)CC1	0	7	x	-3	-1
COc1ccccc1-c1c(C#N)c(N)nc2c1CCc1ccccc1-2	-1	-13	-10	-8	40*
COc1ccc2[nH]c3c4c(ccc3c2c1)C(=O)C=CC4=O	x	x	84*	x	x
CC1CCC(NC(=O)c2ccc(NC(=O)c3ccc(=O)[nH]c3)cc2)CC1 (stereo not drawn)	3	6	-4	3	0
CC(=O)c1sc(N/N=C\c2ccc(Br)cc2)nc1C	1	-4	-10	-2	27*
O=C(COC(=O)CCCN1C(=O)c2cccc3cccc(c23)C1=O)Nc1ccc(Cl)cc1	1	21	2	6	30*
CC1CCC/C(=C\Nc2ccc(O)cc2)C1=O (stereo not drawn)	-1	12	14*	4	4
O=C(CN1CCN(Cc2ccccc2F)C1=O)NCCc1ccc(Cl)cc1	0	-1	0	-1	3
COC(=O)c1ccc(COc2ccccc2/C=N/NC(=O)c2cccnc2)cc1	-10	36*	-3	-2	6
CCCc1ccc(C(=O)/C=C/N(C)C)cc1	6	1	-2	0	5
C/C(=N\Nc1cccc([N+](=O)[O-])c1)c1ccccc1O	8	-1	6	-6	45*
CCCCOc1ccc(OCCNS(=O)(=O)N(C)C)cc1	5	-2	-12	-1	-3
O=C(CC1CCS(=O)(=O)C1)Nc1ccc[nH]c1=O (stereo not drawn)	2	2	16*	2	3
CN(CC(=O)NCc1ccccc1)Cc1ccc(Cl)cc1	0	-2	x	0	1
Cc1ccc(S(=O)(=O)N2CCOCC2)cc1NC(=O)COC(=O)c1ccccc1OCc1c(C)noc1C	2	1	-6	-3	32*
COC(=O)c1ccc(NC(=O)Nc2ccc([N+](=O)[O-])cc2)cc1	-35	-57	x	-34	-39
CC(=O)C1=C(S(=O)(=O)c2ccc(C)cc2)CS(=O)(=O)C1	x	x	3	x	x
COc1cc(/C=N\Nc2nc3ccccc3o2)cc(OC)c1OC	0	2	-11	-1	29*
CCOC(=O)c1ccc(Nc2cnc3ccccc3n2)cc1	-7	-2	-7	2	0
Cn1c2ccccc2c2cc(/C=N/NC(=O)c3ccc(N)cc3)ccc21	17	-3	x	-1	40*
CCCCNC(=O)C1CC(c2cccc([N+](=O)[O-])c2)=NO1 (stereo not drawn)	-3	-3	5	0	2
SMILES	Fam108B counter	LYPLA2 inh	RBBP9 inh	LYPLA1 counter	PME-1 inh
Cn1c2c(c(=O)n(C)c1=O)NC1(N2)C(=O)Nc2ccccc21 (stereo not drawn)	5	1	-2	-1	-12
O=c1[nH]c(C2CCN(S(=O)(=O)c3ccccc3)CC2)nc2c1nnn2Cc1ccccc1	3	-2	-2	-6	16
CN(C)c1ccc(C(=O)N=c2sccn2C)cc1[N+](=O)[O-]	-1	2	x	-1	-5
O=C(Nc1ccc2c(c1)OCO2)c1n[nH]c(=O)c2ccccc12	12	12	-4	2	7
O=C(NC1C(=O)NNC1c1ccc(Cl)cc1)c1ccc(F)cc1 (stereo not drawn)	-2	37*	-15	-6	4
Cc1nn(C)cc1CN(C)C(=O)c1nn2c(c1Cl)NC(c1cccs1)CC2C(F)(F)F (stereo not drawn)	5	0	-4	-1	-1
COc1ccccc1C(=O)Nc1nnc(S(=O)(=O)N2CCN(c3ccc(F)cc3)CC2)s1	-4	11	x	-2	2
COCCN=c1scc(-c2ccco2)n1/N=C/c1ccc(O)c(O)c1O	-2	-4	24*	-6	2
Cc1c([N+](=O)[O-])cc(C(=O)Oc2cccc(C(=S)N3CCOCC3)c2)cc1[N+](=O)[O-]	3	7	-3	5	6
CC(C)(C)OC(=O)NCCCC1=CC2=CC(=O)C(C)(OC(=O)c3ccc(Cl)nc3)C(=O)C2=CO1 (stereo not drawn)	7	16	x	18*	25
COc1ccc(N2Cc3ccc(C(=O)N/N=C\c4ccc(O)cc4O)cc3C2)cc1	50*	31*	x	-8	48*
Cc1cccc(C)c1NC(=O)COC(=O)c1cccc2c1C(=O)c1ccccc1C2=O	-10	-7	-5	1	71*
CC1CCc2cc(F)ccc2N1C(=O)CSc1nnc(-c2cccs2)n1C (stereo not drawn)	-2	-2	2	-1	-1
O=[N+]([O-])c1cc(S(=O)(=O)Nc2ccccc2)ccc1N1CCN(c2ccc(O)cc2)CC1	8	20	-2	-1	11
Cc1ccc(-n2c3nc(=O)[nH]c(=O)c-3cc3cc([N+](=O)[O-])ccc32)cc1	15	2	0	4	63*
Cc1cc(SCC(=O)N/N=C/c2ccc(O)c(O)c2O)c(C)cc1Br	10	-6	4	-18	31*
COc1ccc(N=Nc2nc3ccc(Br)cc3n2C)cc1	3	-1	7	-4	41*
CCCCN(CC)CCCNC(=O)c1cn(C)c2ccc(S(=O)(=O)N(C)C3CCCCC3)cc2c1=O	4	7	x	1	40*
O=c1[nH]n2c(=O)c3c([nH]c2c1N=Nc1cccc(Cl)c1)CCCC3	9	-1	-2	12	58*
COc1ccc(CCn2c(N)c(C#N)c3nc4ccccc4nc32)cc1OC	4	6	-1	0	34*
CCOc1ccc(NC(C(=O)Nc2cccc(C(C)=O)c2)c2ccccc2)cc1 (stereo not drawn)	6	4	-9	-5	32*
CCc1ccc2nc(SCC(=O)N3CC(=O)Nc4ccccc43)c(C#N)cc2c1	-5	1	-1	-1	34*
c1ccc(-c2ccc(C3CCCN3)cc2)cc1 (stereo not drawn)	-1	-8	-5	-2	33*
Oc1[nH]c2ccccc2c1C=Nc1ccc2c(c1)OCO2	2	-1	-2	0	31*
COC(=O)c1ccc(NC(=O)Cn2c([N+](=O)[O-])cnc2C)cc1	-2	4	x	1	-1
COc1cc(/C=C2/CCCC(C(=O)C(F)(F)F)=C2O)ccc1O	3	-1	2	2	-1
O=C1/C(=C/c2ccc(O)c(O)c2)Oc2cc(O)ccc21	-53	-94	x	-47	-102

Bioassay records deposited in PubChem by The Scripps Research Institute Molecular Screening Center.
